From ChEMBL document CHEMBL1153548 (Antimicrob Agents Chemother, 2007)
≈ marks a conversion by molar mass, not a printed value.

Experiments:
[1] = Efflux clearance from middle ear fluid to plasma in Streptococcus pneumoniae WT3-infected Chinchilla lanigera assessed as unbound Km at 40000 ug/kg, iv followed by local dose of 19 ug/kg into intra-middle ear by compartmental microdialysis; assay type: ADME, organism-based
[2] = Efflux clearance from middle ear fluid to plasma in Streptococcus pneumoniae WT3-infected Chinchilla lanigera assessed as unbound Km at 40000 ug/kg, iv followed by local dose of 96 ug/kg into intra-middle ear by compartmental microdialysis; assay type: ADME, organism-based
[3] = Efflux clearance from middle ear fluid to plasma in Chinchilla lanigera assessed as unbound Km at 40000 ug/kg, iv followed by local dose of 19 ug/kg into intra-middle ear by compartmental microdialysis; assay type: ADME, organism-based
[4] = Efflux clearance from middle ear fluid to plasma in Chinchilla lanigera assessed as unbound Km at 40000 ug/kg, iv followed by local dose of 13 ug/kg into intra-middle ear by compartmental microdialysis; assay type: ADME, organism-based
[5] = Efflux clearance from middle ear fluid to plasma in Chinchilla lanigera assessed as unbound Km at 40000 ug/kg, iv followed by local dose of 66 ug/kg into intra-middle ear by compartmental microdialysis; assay type: ADME, organism-based
[6] = Efflux clearance from middle ear fluid to plasma in Chinchilla lanigera assessed as unbound Km at 40000 ug/kg, iv followed by local dose of […] into intra-middle ear by compartmental microdialysis; assay type: ADME, organism-based
[7] = Efflux clearance from middle ear fluid to plasma in Chinchilla lanigera assessed as unbound Km at 15000 ug/kg, iv followed by local dose of 164 ug/kg into intra-middle ear by compartmental microdialysis; assay type: ADME, organism-based
Streptococcus pneumoniae [8] = assay: Antimicrobial activity against amoxicillin-resistant Streptococcus pneumoniae; assay type: functional
Streptococcus pneumoniae [9] = assay: Antimicrobial activity against Streptococcus pneumoniae WT3 infected in bolus iv dosed Chinchilla lanigera assessed as log reduction in bacterial count within 10 hrs of additional local drug administration into intra-middle ear; assay type: functional
Procedure, shortened: (§1)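 Awake chinchillas with 50 CFU S. pneumoniae WT3 in 100 µl PBS inoculated into both middle ear bullae. […] MEF (30-100 µl) was drawn at 1 h predose and at 1, 2, 5, 8 and 10 h. It was serially diluted and plated on 5% sheep blood agar at 37°C under 10% CO2, with counts read at 24 and 48 h. Detection threshold was 25 CFU/ml.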

Streptococcus pneumoniae [10] = assay: Antimicrobial activity against amoxicillin-intermediate resistant Streptococcus pneumoniae; assay type: functional
[11] = Terminal half life in Chinchilla lanigera at 40 mg/kg, iv; assay type: ADME, organism-based; set-up: dose 40 mg/kg, route intravenous; details: in vivo, read-out: beta t1/2 (converted)
Procedure, shortened: (§2)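 Conscious, freely moving chinchillas were cannulated in the femoral artery and jugular vein. […] Arterial plasma was taken predose, at time zero and at 10-12 points up to 180 min, then stored at –60°C. Unbound drug was measured by ultrafiltration (1,500 x g, 15 min, 37°C) followed by C18 solid-phase extraction and HPLC.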

[12] = Terminal half life in Chinchilla lanigera at 15 mg/kg, iv; assay type: ADME, organism-based; set-up: dose 15 mg/kg, route intravenous; details: in vivo, read-out: beta t1/2 (converted); procedure, shortened: as §2
[13] = Cmax in Chinchilla lanigera at 40 mg/kg, iv followed by local dose of 13 to 235 ug/kg into intra-middle ear; assay type: ADME, organism-based; set-up: dose 40 mg/kg, route intravenous; details: in vivo; procedure, shortened: as §2
[14] = Cmax in Chinchilla lanigera at 15 mg/kg, iv followed by local dose of 13 to 235 ug/kg into intra-middle ear; assay type: ADME, organism-based; set-up: dose 15 mg/kg, route intravenous; details: in vivo; procedure, shortened: as §2
Streptococcus pneumoniae [15] = assay: Antimicrobial activity against Streptococcus pneumoniae WT3 infected in bolus iv dosed Chinchilla lanigera assessed as log reduction in bacterial count within 5 hrs of additional local drug administration into intra-middle ear; assay type: functional; procedure, shortened: as §1

CC1(C)S[C@@H]2[C@H](NC(=O)[C@H](N)c3ccc(O)cc3)C(=O)N2[C@H]1C(=O)O [AMOXICILLIN]
Km [1]: 35.9 µg/mL | Km [2]: 48.6 µg/mL | Km [3]: 34 µg/mL | Km [4]: 4.5 µg/mL | Km [5]: 54.9 µg/mL | Km [6]: 9.3 µg/mL | Km [7]: 17.8 µg/mL | MIC (Streptococcus pneumoniae [8]): 8 µg/mL (≈ 21.9 µM) | Activity (Streptococcus pneumoniae [9]): 2 | MIC (Streptococcus pneumoniae [10]): 1 µg/mL (≈ 2.74 µM) | half-life [11]: 18 min | half-life [12]: 18 min | Cmax [13]: 8.8 µg/mL | Cmax [14]: 111 µg/mL | Activity (Streptococcus pneumoniae [15]): 5
